Values after ≈ are worked out from the molar mass of the structure shown.
Key:
Assay type in all cases: functional
Candida tropicalis = assay: Antifungal activity against Candida tropicalis isolates after 48 hrs by CLSI M27-A2 procedure based assay; settings: Candida tropicalis, 48 h
How it was run: (§1)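 Candida isolates tested by CLSI M27-A2 broth microdilution at final 0.015–16 µg/ml, or 0.125–128 µg/ml for the comparator azole. Incubation was at 35°C with a visual read at 48 h. MIC-2 was the lowest concentration giving a prominent turbidity drop, about 50% growth inhibition.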

Nakaseomyces glabratus = assay: Antifungal activity against Candida glabrata isolates after 48 hrs by CLSI M27-A2 procedure based assay; settings: Nakaseomyces glabratus, 48 h; how it was run: as §1
Pichia kudriavzevii = assay: Antifungal activity against Candida krusei isolates after 48 hrs by CLSI M27-A2 procedure based assay; how it was run: as §1
Candida parapsilosis = assay: Antifungal activity against Candida parapsilosis isolates after 48 hrs by CLSI M27-A2 procedure based assay; settings: Lodderomyces parapsilosis, 48 h; how it was run: as §1
Candida = assay: Antifungal activity against Candida sp. isolates after 48 hrs by CLSI M27-A2 procedure based assay
How it was run: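 Candida isolates were stored at –70°C as yeast suspensions and subcultured on potato dextrose or Sabouraud agar before use. Broth microdilution used DMSO drug stocks, with final well concentrations of 0.015–16 or 0.125–128 µg/ml depending on the azole. Plates were incubated at 35°C and read macroscopically at 48 h. MIC-2 was the lowest concentration giving a prominent turbidity decrease (~50% growth inhibition).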

Candida albicans = assay: Antifungal activity against Candida albicans isolates after 48 hrs by CLSI M27-A2 procedure based assay; settings: Candida albicans, 48 h; how it was run: as §1
Lomentospora prolificans [1] = assay: Antifungal activity against Scedosporium prolificans isolates assessed as lowest compound concentration that produced complete inhibition of microbial growth after 24 hrs by CLSI M38-A procedure based assay; settings: Lomentospora prolificans, 24 h
Fusarium [2] = assay: Antifungal activity against Fusarium sp. isolates assessed as lowest compound concentration that produced complete inhibition of microbial growth after 24 hrs by CLSI M38-A procedure based assay; settings: Fusarium, 24 h
Syncephalastrum [3] = assay: Antifungal activity against Syncephalastrum isolates assessed as lowest compound concentration that produced slight growth or approximately 25% of that of growth control after 24 hrs by CLSI M38-A procedure based assay
How it was run: (§2)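 Clinical isolates were kept at –70°C as spore suspensions in sterile water and subcultured on potato dextrose or Sabouraud agar before testing. Broth microdilution used DMSO stocks in trays stored at –70°C, with final drug 0.015–16 µg/ml.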

Mucor [4] = assay: Antifungal activity against Mucor isolates assessed as lowest compound concentration that produced complete inhibition of microbial growth after 24 hrs by CLSI M38-A procedure based assay; settings: Mucor, 24 h
How it was run: (§3)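 Zygomycete isolates subcultured on potato dextrose or Sabouraud agar, then tested by CLSI M38-A broth microdilution. Drugs were serially diluted in plates at final 0.015–16 µg/ml and incubated at 35°C. Plates were read by eye at 24 h. MIC-0 was the lowest concentration giving complete growth inhibition.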

Cunninghamella [5] = assay: Antifungal activity against Cunninghamella isolates assessed as lowest compound concentration that produced complete inhibition of microbial growth after 24 hrs by CLSI M38-A procedure based assay; how it was run: as §3
Absidia [6] = assay: Antifungal activity against Absidia isolates assessed as lowest compound concentration that produced complete inhibition of microbial growth after 24 hrs by CLSI M38-A procedure based assay; how it was run: as §3
Scedosporium apiospermum [7] = assay: Antifungal activity against Scedosporium apiospermum isolates assessed as lowest compound concentration that produced complete inhibition of microbial growth after 24 hrs by CLSI M38-A procedure based assay; settings: Scedosporium apiospermum, 24 h
Aspergillus terreus = assay: Antifungal activity against Aspergillus terreus isolates after 48 hrs by CLSI M38-A procedure based assay; settings: Aspergillus terreus, 48 h
How it was run: (§4)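 Aspergillus isolates tested by CLSI M38-A broth microdilution at final 0.015–16 µg/ml and 35°C. Plates were read macroscopically at 48 h. The MIC was the lowest concentration producing complete inhibition of growth (MIC-0).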

Aspergillus fumigatus = assay: Antifungal activity against Aspergillus fumigatus isolates after 48 hrs by CLSI M38-A procedure based assay; settings: Aspergillus fumigatus, 48 h; how it was run: as §4
Aspergillus niger = assay: Antifungal activity against Aspergillus niger isolates after 48 hrs by CLSI M38-A procedure based assay; settings: Aspergillus niger, 48 h; how it was run: as §4
Mucor [8] = assay: Antifungal activity against Mucor isolates assessed as lowest compound concentration that produced slight growth or approximately 25% of that of growth control after 24 hrs by CLSI M38-A procedure based assay; how it was run: as §2
Fusarium [9] = assay: Antifungal activity against Fusarium sp. isolates assessed as lowest compound concentration that produced slight growth or approximately 25% of that of growth control after 24 hrs by CLSI M38-A procedure based assay
Syncephalastrum [10] = assay: Antifungal activity against Syncephalastrum isolates assessed as lowest compound concentration that produced complete inhibition of microbial growth after 24 hrs by CLSI M38-A procedure based assay; how it was run: as §3
Lomentospora prolificans [11] = assay: Antifungal activity against Scedosporium prolificans isolates assessed as lowest compound concentration that produced slight growth or approximately 25% of that of growth control after 24 hrs by CLSI M38-A procedure based assay
Cunninghamella [12] = assay: Antifungal activity against Cunninghamella isolates assessed as lowest compound concentration that produced slight growth or approximately 25% of that of growth control after 24 hrs by CLSI M38-A procedure based assay; how it was run: as §2
Rhizopus [13] = assay: Antifungal activity against Rhizopus isolates assessed as lowest compound concentration that produced complete inhibition of microbial growth after 24 hrs by CLSI M38-A procedure based assay; settings: Rhizopus, 24 h; how it was run: as §3
Aspergillus sp. = assay: Antifungal activity against Aspergillus sp. isolates after 48 hrs by CLSI M38-A procedure based assay; how it was run: as §4
Aspergillus flavus = assay: Antifungal activity against Aspergillus flavus isolates after 48 hrs by CLSI M38-A procedure based assay; settings: Aspergillus flavus, 48 h; how it was run: as §4
Rhizopus [14] = assay: Antifungal activity against Rhizopus isolates assessed as lowest compound concentration that produced slight growth or approximately 25% of that of growth control after 24 hrs by CLSI M38-A procedure based assay
How it was run: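 Rhizopus isolates tested by CLSI M38-A broth microdilution at final 0.015–16 µg/ml, 35°C, read by eye at 24 h.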

Absidia [15] = assay: Antifungal activity against Absidia isolates assessed as lowest compound concentration that produced slight growth or approximately 25% of that of growth control after 24 hrs by CLSI M38-A procedure based assay; how it was run: as §2
Scedosporium apiospermum [16] = assay: Antifungal activity against Scedosporium apiospermum isolates assessed as lowest compound concentration that produced slight growth or approximately 25% of that of growth control after 24 hrs by CLSI M38-A procedure based assay

OC(Cn1cncn1)(Cn1cncn1)c1ccc(F)cc1F [FLUCONAZOLE]
MIC (Candida tropicalis): 0.25 µg/mL (≈ 0.816 µM) | MIC50 (Candida tropicalis): 0.25 µg/mL (≈ 0.816 µM) | MIC90 (Candida tropicalis): 2 µg/mL (≈ 6.53 µM) | MIC50 (Nakaseomyces glabratus): 16 µg/mL (≈ 52.2 µM) | MIC90 (Nakaseomyces glabratus): 32 µg/mL (≈ 104 µM) | MIC (Pichia kudriavzevii): 16 µg/mL (≈ 52.2 µM) | MIC50 (Candida parapsilosis): 0.5 µg/mL (≈ 1.63 µM) | MIC90 (Candida parapsilosis): 1 µg/mL (≈ 3.27 µM) | MIC (Candida): 0.25 µg/mL (≈ 0.816 µM) | MIC50 (Candida albicans): 0.25 µg/mL (≈ 0.816 µM) | MIC90 (Candida albicans): 16 µg/mL (≈ 52.2 µM)

C[C@@H](c1ncncc1F)[C@](O)(Cn1cncn1)c1ccc(F)cc1F [VORICONAZOLE]
MIC50 (Candida tropicalis): 0.03 µg/mL (≈ 0.0859 µM) | MIC90 (Candida tropicalis): 0.06 µg/mL (≈ 0.172 µM) | MIC (Lomentospora prolificans [1]): 16 µg/mL (≈ 45.8 µM) | MIC50 (Fusarium [2]): 4 µg/mL (≈ 11.5 µM) | MIC90 (Fusarium [2]): 16 µg/mL (≈ 45.8 µM) | MIC50 (Nakaseomyces glabratus): 0.125 µg/mL (≈ 0.358 µM) | MIC90 (Nakaseomyces glabratus): 1 µg/mL (≈ 2.86 µM) | MIC (Syncephalastrum [3]): 2 µg/mL (≈ 5.73 µM) | MIC50 (Mucor [4]): > 16 µg/mL | MIC90 (Mucor [4]): > 16 µg/mL | MIC (Cunninghamella [5]): > 16 µg/mL | MIC (Absidia [6]): 4 µg/mL (≈ 11.5 µM) | MIC50 (Scedosporium apiospermum [7]): 0.5 µg/mL (≈ 1.43 µM) | MIC90 (Scedosporium apiospermum [7]): 1 µg/mL (≈ 2.86 µM) | MIC (Pichia kudriavzevii): 0.125 µg/mL (≈ 0.358 µM) | MIC50 (Aspergillus terreus): 1 µg/mL (≈ 2.86 µM) | MIC90 (Aspergillus terreus): 1 µg/mL (≈ 2.86 µM) | MIC50 (Aspergillus fumigatus): 0.5 µg/mL (≈ 1.43 µM) | MIC90 (Aspergillus fumigatus): 1 µg/mL (≈ 2.86 µM) | MIC50 (Aspergillus niger): 1 µg/mL (≈ 2.86 µM) | MIC90 (Aspergillus niger): 1 µg/mL (≈ 2.86 µM) | MIC50 (Mucor [8]): 16 µg/mL (≈ 45.8 µM) | MIC90 (Mucor [8]): > 16 µg/mL | MIC50 (Fusarium [9]): 4 µg/mL (≈ 11.5 µM) | MIC90 (Fusarium [9]): 8 µg/mL (≈ 22.9 µM) | MIC (Syncephalastrum [10]): 4 µg/mL (≈ 11.5 µM) | MIC (Candida parapsilosis): < 0.015 µg/mL | MIC50 (Candida parapsilosis): < 0.015 µg/mL | MIC90 (Candida parapsilosis): 0.06 µg/mL (≈ 0.172 µM) | MIC (Lomentospora prolificans [11]): 4 µg/mL (≈ 11.5 µM) | MIC (Candida): 0.006 µg/mL (≈ 0.0172 µM) | MIC (Cunninghamella [12]): 8 µg/mL (≈ 22.9 µM) | MIC (Rhizopus [13]): 8 µg/mL (≈ 22.9 µM) | MIC50 (Rhizopus [13]): 8 µg/mL (≈ 22.9 µM) | MIC90 (Rhizopus [13]): 16 µg/mL (≈ 45.8 µM) | MIC (Aspergillus sp.): 0.125 µg/mL (≈ 0.358 µM) | MIC50 (Candida albicans): 0.03 µg/mL (≈ 0.0859 µM) | MIC90 (Candida albicans): 0.06 µg/mL (≈ 0.172 µM) | MIC50 (Aspergillus flavus): 1 µg/mL (≈ 2.86 µM) | MIC90 (Aspergillus flavus): 1 µg/mL (≈ 2.86 µM) | MIC50 (Rhizopus [14]): 8 µg/mL (≈ 22.9 µM) | MIC90 (Rhizopus [14]): > 16 µg/mL | MIC (Absidia [15]): 4 µg/mL (≈ 11.5 µM) | MIC50 (Scedosporium apiospermum [16]): 0.25 µg/mL (≈ 0.716 µM) | MIC90 (Scedosporium apiospermum [16]): 0.5 µg/mL (≈ 1.43 µM)
